High-throughput results as filed in PubChem BioAssay.
Sampled rows, rich in hits. Any-hit rate of the full collection: about 4.1%.
Autophagy HCS: alters autophagy in cells; calls only at 10 µM (by protocol); MEF GFP-LC3 puncta imaging; test concentration mostly 10 µM; AID 463193; 190,000 tested, 0.98% active;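 active = percentage of spot-positive cells more than 3 SD above its plate mean, without a fluorescence outlier flag or 80% toxicity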;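 note: spot-positive cell cutoff set from DMSO-treated cells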
DTT redox prof: compounds producing H2O2 with reducing agent – biochemical, NIH compound library profiling, artefact control for MLSCN library redox annotation, primary screen; DTT-dependent redox cycling H2O2, phenol red/HRP absorbance; 100% = 100 µM peroxide control, 0% = buffer; activation, % at 10 µM; 200,000 tested, 0.03% active; AID 878;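 active = activation of at least 50% relative to the plate's high and low controls in the primary single-dose screen; inactive = activation below 50%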;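 note: compound incubated with DTT at 0.8 mM final as the reducing agent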
ROMK mod: human ROMK K+ channel modulation, primary screen; P48048; Tet-inducible ROMK, thallium flux fluorescence; actives lie on both sides; B-score at 10 µM; 130,000 tested, 2% active; AID 1918;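 active = signal ratio slope over the read window, or its plate-corrected B-score, at least 3 SD from the plate mean, either direction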;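 note: B-score of the F/F0 ratio slope over 7 to 12 s after thallium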
Dynein transport: dynein cargo transport inhibition | 3617.4 mouse cells, GR-EGFP nuclear translocation imaging; test concentration mostly 20 µM; stimulated with dexamethasone, 1 µM; active compounds read low | z-score, hits read low | 220,000 tested, 0.47% active | AID 1381;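 active = plate z-score of nuclear minus cytoplasmic receptor signal below a set negative limit, without overly bright fluorescence or cell loss, cut at about -3.5 in these data, passing the limit was not always enough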;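 note: z-score of nuclear minus cytoplasmic ring GR-EGFP intensity difference per well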
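medium = tetracycline-free induction medium containing charcoal-stripped FBS | also added = 1.0 µM final dexamethasone stimulus | schedule = 48 h induction, 1 h compound, 30 min dex at 37 °C | technique = fixed, Hoechst-stained cells imaged at 10x for EGFP | measure = GR-EGFP nuclear translocation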
KCC2 mod: modulators of human KCC2 chloride dependent transport. Q9H2X9. KCC2 cells, thallium flux FluoZin-2 fluorescence. B-score of Tl+ flux slope (higher = more flux/activation; lower = inhibition) at 10 µM. 190,000 tested, 2.2% active;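 active = thallium flux slope and its plate-corrected score both differing from the plate sample mean at a set confidence after two filtering rounds, in either direction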;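 note: slope of fluorescence scaled to starting intensity during 10 to 20 s after thallium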
Starred values were filed as active, the others as inactive; i = inactive; . = no result shown; + = active, no number.

SMILES	Autophagy HCS	DTT redox prof	ROMK mod	Dynein transport	KCC2 mod
c1ccc2c(N3CCCCC3)nc(N3CCOCC3)nc2c1	i	0	-0.82	2.1	-0.84
CCN(c1ccccc1)S(=O)(=O)c1ccc(NC(=S)NC(=O)c2cccs2)cc1	i	2	.	-0.68	16*
O=C(COC(=O)CCC(=O)c1cccs1)NC(=O)c1ccc(OC(F)F)cc1	i	-2	-1	-0.91	-0.66
N#C/C(=C/c1ccc(-c2ccccc2)o1)c1nc(-c2cccs2)cs1	+	1	-5.3*	-5.3	-1
CCC1CCC2(CC1)NC(=O)N(CC(=O)c1c(C)[nH]c3ccccc13)C2=O (stereo unspecified)	i	1	.	0.62	-0.33
O=C(C[n+]1cccc2ccccc21)c1ccccc1	i	0	0.43	-0.29	-0.26
O=[N+]([O-])c1ccc(/C=N/NC(=S)Nc2ccccc2F)o1	i	0	.	1.6	28*
O=S(=O)(Cc1ccc(Cl)cc1)Nc1ccc2c(c1)OCO2	i	16	-1.8*	-0.41	.
O=c1[nH]c2ccc(F)cc2[nH]c1=O	+	-2	0.0023	0.42	-0.33
Cc1ccc(/C=N/n2c(COc3ccccc3)n[nH]c2=S)s1	i	8	.	0.23	16*
Cc1ccnc(NC(=S)NC(=O)/C=C/c2ccco2)c1	i	0	0.72	-0.34	.
CC1=NN(c2ccccc2)C(=O)/C1=C\c1sccc1C	.	.	.	0.33	1
Fc1ccccc1COc1ccc(Br)cc1CNCc1cccnc1	i	-1	0.045	1.5	-1.3
O=C(NC(=S)Nc1cccnc1)c1cccs1	i	0	-0.17	0.079	4.5
O=C(COC(=O)c1ccc(S(=O)(=O)NCc2ccco2)cc1)Nc1ccc(Cl)cn1	i	0	-1.1	1.7	-0.52
Cc1ccc(-c2n[nH]c(=S)n2/N=C/c2ccc(C)s2)cc1	i	1	.	-0.22	5.6*
C=CCc1ccc(OCCOCCNCCCC)c(OC)c1	+	0	-1.4	0.1	-0.087
CC(CCc1ccccc1)NC(=O)CSc1ccccc1 (stereo unspecified)	+	-1	-0.12	1.4	-1.7
CCC(=O)n1nc(-c2ccc(Cl)cc2)nc1NCc1ccccc1	+	-1	.	1.8	0.53
C(=C\c1ccccc1)/CSc1nnc(-c2ccncc2)n1Cc1ccco1	i	0	-0.52	1.1	-5*
COc1cc2nc(CN(C)Cc3ccc(OC)c(OC)c3OC)[nH]c(=O)c2cc1OC	i	-1	-0.41	2.5	.
CC(C)(C)c1cnnn1-c1ccc(C=O)cc1	i	1	-0.74	-0.99	0.013
N#C/C(=C/c1ccc(N2CCOCC2)o1)c1ccc(Br)cc1	+	2	.	-8.6	-1.2
CCN1CCN(c2cc(C)c3cc(NC(=O)c4ccc(OC)c(OC)c4)ccc3n2)CC1	+	0	.	-0.66	-0.012
CN(C)CCCN(C(=O)COc1ccccc1)c1nc2c(F)cccc2s1	i	-1	-0.34	-0.022	-0.26
SMILES	Autophagy HCS	DTT redox prof	ROMK mod	Dynein transport	KCC2 mod
COCCn1c(SCC(=O)N(C)C2CCS(=O)(=O)C2)nc2ccccc2c1=O (stereo unspecified)	i	0	-0.023	0.17	0.28
COC(=O)c1sccc1NC(=O)c1ccc(Cl)s1	i	1	-0.056	0.15	.
COc1ccc(Cl)c(N2CCN(CCCNC(=O)Nc3ccc(C)cc3)CC2)c1	+	-2	.	0.64	.
COc1ccc(C2(O)CCN(C(=O)Cc3cccnc3)CC2)cc1	i	-1	-1	0.63	0.012
Cc1ccc(S(=O)(=O)N/N=C/c2ccccc2O)cc1[N+](=O)[O-]	+	0	0.95	-0.24	0.35
Fc1ccccc1Sc1ccccc1CNC1=NCCN1	i	0	-0.79	3.9	0.31
COc1ccccc1CNC(=O)C(C)c1ccc([N+](=O)[O-])cc1 (stereo unspecified)	i	0	0.59	-0.9	-0.3
CCN1CCN(C(c2ccccc2F)c2nnnn2Cc2ccc3c(c2)OCO3)CC1 (stereo unspecified)	i	-4	-2.2*	-1.3	.
